Test [1] relates to Liver. In words: Antioxidant activity in Wistar rat liver assessed as inhibition of Fe2+/ascorbate-induced lipid peroxidation at 0.1 mM after 1 hr by TBARS assay relative to control. The test is classed as functional, tissue-based. In short, it runs like this: (§1)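 Lipid peroxidation assay: MDA formation measured with thiobarbituric acid. Tested at 1 mM and 0.1 mM, melatonin as positive control. Values are % mean inhibition from at least triplicate analyses.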

Test [2] has as its system Liver. In words: Antioxidant activity in Wistar rat liver assessed as inhibition of Fe2+/ascorbate-induced lipid peroxidation at 1 mM after 1 hr by TBARS assay relative to control. The test is classed as functional, tissue-based. A digest of the protocol: as §1
Test [3] has as its system Radical scavenging activity. The test can be described thus: Antioxidant activity of the compound assessed as DPPH free radical scavenging activity at 1 mM after 30 mins by spectrophotometric analysis relative to control. The test is classed as functional. In short, it runs like this:
(§2)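 Free-radical scavenging measured as bleaching of the stable radical DPPH at 517 nm. Tested at 1 mM and 0.1 mM, melatonin as positive control. Results are % mean inhibition, average of at least triplicate analyses.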
(DPPH is a stable violet radical that fades when it is reduced.)

A short description of test [4]: Antioxidant activity of the compound assessed as inhibition of xanthine-xanthine oxidase-mediated superoxide radical formation at 0.1 mM after 3 mins by NBT reduction assay relative to control. The test is classed as functional. A digest of the protocol:
(§3)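 Superoxide anion generated by xanthine/xanthine oxidase and detected spectrophotometrically by nitroblue tetrazolium reduction. Test concentrations 1 mM and 0.1 mM, melatonin as positive control. Values are % mean inhibition from at least triplicate determinations.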

A short description of test [5]: Antioxidant activity of the compound assessed as inhibition of xanthine-xanthine oxidase-mediated superoxide radical formation at 1 mM after 3 mins by NBT reduction assay relative to control. The test is classed as functional. A digest of the protocol: as §3
Test [6] deals with Radical scavenging activity. In words: Antioxidant activity of the compound assessed as DPPH free radical scavenging activity at 0.1 mM after 30 mins by spectrophotometric analysis relative to control. The test is classed as functional. A digest of the protocol: as §2

The source made the active and inactive calls. The rule behind the calls is not given here.

In the case of `O=[N+]([O-])c1ccc(-c2cc3cc(F)cc(Cl)c3[nH]2)cc1`, the inhibition – broadly, the share of the control response that was lost under treatment – with Liver [1] was found to be 5%; in the test on Liver [2] it was 20%; in test [3], 5%; in test [5], 39%. For the same compound, the inhibition result in test [4] and in test [6] was “inactive” in each case.
Take `COc1ccc(-c2cc3cc(F)ccc3[nH]2)cc1OC`: the inhibition in the test on Liver [1] is 10%; in the test with Liver [2], 24%; in test [3], 21%; in test [5], 51%; in test [6], 2%. The inhibition result in test [4] was “inactive”.
Consider `COc1ccc(-c2cc3cc(F)cc(Cl)c3[nH]2)cc1OC`, for which the inhibition with Liver [1] came out at 13%; with Liver [2] it was 24%; in test [3] it was 10%; in test [5], 39%. In addition, the inhibition entry in test [4] and in test [6] was “inactive” each time.
As to `Nc1ccc(-c2cc3ccc(Cl)cc3[nH]2)cc1`, the inhibition is 35% in the test on Liver [1]; 35% in the test on Liver [2]; 77% in test [3]; 17% in test [4]; 20% in test [5]; 50% in test [6].
`Nc1ccc(-c2cc3cc(F)ccc3[nH]2)cc1`: the inhibition in the test on Liver [1] was 17%; in the test with Liver [2], 19%; in test [3] it was 28%; in test [4] it was 20%; in test [5] it was 35%; in test [6] it was 18%.
For `Nc1ccc(-c2cc3cccc(F)c3[nH]2)cc1`, the inhibition in the test on Liver [1] is 26%; with Liver [2], 30%; in test [3], 77%; in test [4] it was 15%; in test [5], 23%; in test [6], 43%.
For `COc1ccc2[nH]cc(CCNC(C)=O)c2c1`, the inhibition worked out at 45% in the test on Liver [1]; 85% in the test with Liver [2]; 98% in test [3]; 19% in test [4]; 75% in test [5]; 81% in test [6].
Take `COc1ccc2[nH]c(-c3ccc(N)cc3)cc2c1`: the inhibition with Liver [1] came to 33%; in the test with Liver [2] it was 42%; in test [3], 85%; in test [4], 14%; in test [5] it was 35%; in test [6], 69%.
Turning to `COc1ccc(-c2cc3ccccc3[nH]2)cc1OC`, the inhibition with Liver [1] was 13%; in the test on Liver [2], 27%; in test [3], 44%; in test [4], 12%; in test [5], 70%; in test [6], 12%.
As for `COc1ccc(-c2cc3cc(F)ccc3[nH]2)cc1F`, the results for the inhibition in the test on Liver [1] and with Liver [2] were 7% and 13%, respectively. The inhibition result in test [3], in test [4], in test [5] and in test [6] was “inactive” in each case.
Consider `COc1cc(-c2cc3cc(F)ccc3[nH]2)cc(OC)c1OC`, for which the inhibition in the test with Liver [1] came out at 10%; in the test on Liver [2], 19%; in test [3], 23%; in test [4] it was 9%; in test [5] it was 50%; in test [6], 3%.
Regarding `COc1ccc(-c2cc3ccccc3[nH]2)cc1`, the inhibition in the test on Liver [1] turned out to be 14%; with Liver [2], 24%; in test [3] it was 38%; in test [4] it was 12%; in test [5], 43%; in test [6] it was 6%.
Turning to `Nc1ccc(-c2cc3c(Cl)cccc3[nH]2)cc1`, the inhibition in the test with Liver [1] is 30%; with Liver [2], 30%; in test [3], 69%; in test [5], 18%; in test [6] it was 44%. In test [4], the inhibition entry was “inactive”.
For the compound `Nc1ccc(-c2cc3ccc(F)cc3[nH]2)cc1`, the inhibition came to 22% in the test on Liver [1]; 35% with Liver [2]; 80% in test [3]; 35% in test [4]; 81% in test [5]; 65% in test [6].
Turning to `COc1ccc(-c2cc3cc(F)cc(Cl)c3[nH]2)cc1`, the inhibition worked out at 6% in the test on Liver [1], 33% in the test on Liver [2] and 32% in test [5]. Moreover, the inhibition result in test [3], in test [4] and in test [6] was “inactive” throughout.
In the case of `Nc1ccc(-c2cc3cc(Cl)ccc3[nH]2)cc1`, the inhibition in the test with Liver [1] was determined as 30%; in the test with Liver [2], 31%; in test [3], 70%; in test [5], 22%; in test [6], 23%. Also, the inhibition entry in test [4] was “inactive”.
As for `COc1cc(-c2cc3ccccc3[nH]2)cc(OC)c1OC`, the inhibition is 33% in the test with Liver [1]; 28% with Liver [2]; 35% in test [3]; 13% in test [4]; 42% in test [5]; 9% in test [6].
For the compound `Nc1ccc(-c2cc3ccccc3[nH]2)cc1`, the inhibition worked out at 13% with Liver [1]; 26% in the test with Liver [2]; 74% in test [3]; 16% in test [4]; 30% in test [5]; 43% in test [6].

For the origin of these results see ChEMBL document CHEMBL2375243, “Synthesis and antioxidant properties of substituted 2-phenyl-1H-indoles” (Bioorg Med Chem Lett, 2013).
